Test results: ChEMBL document CHEMBL3817728, “Synthesis, Evaluation, and Mechanism Study of Novel Indole-Chalcone Derivatives Exerting Effective Antitumor Activity Through Microtubule Destabilization in Vitro and in Vivo” (J Med Chem, 2016)
Calls of active or inactive are those of the source. The calls are words filed in the database; no cut-off is given here.

How the values were obtained:
A549 [1] = test: Induction of apoptosis in human A549 cells assessed as early apoptotic cells at 3 nM after 48 hrs by annexin V-FITC/propidium iodide staining-based flow cytometric method (reference value: 1.95%); type: functional
A549 [2] = test: Induction of apoptosis in human A549 cells assessed as early apoptotic cells at 10 nM after 48 hrs by annexin V-FITC/propidium iodide staining-based flow cytometric method (reference value: 1.95%); type: functional
A549 [3] = test: Induction of apoptosis in human A549 cells assessed as late apoptotic cells at 10 nM after 48 hrs by annexin V-FITC/propidium iodide staining-based flow cytometric method (reference value: 0.01%); type: functional
A549 [4] = test: Induction of apoptosis in human A549 cells assessed as necrotic cells at 10 nM after 48 hrs by annexin V-FITC/propidium iodide staining-based flow cytometric method (reference value: 0.01%); type: functional
A549 [5] = test: Disruption of mitochondrial membrane potential in human A549 cells assessed as red fluorescence intensity at 1 nM after 24 hrs by JC1 staining-based flow cytometric method (reference value: 99.2%); type: functional
A549 [6] = test: Disruption of mitochondrial membrane potential in human A549 cells assessed as red fluorescence intensity at 3 nM after 24 hrs by JC1 staining-based flow cytometric method (reference value: 99.2%); type: functional
A549 [7] = test: Disruption of mitochondrial membrane potential in human A549 cells assessed as green fluorescence intensity at 10 nM after 24 hrs by JC1 staining-based flow cytometric method (reference value: 0.02%); type: functional
[8] = Metabolic stability in Sprague-Dawley rat liver microsomes assessed as compound remaining at 90 mins in presence of NADPH regenerating system by HPLC method; type: ADME; details: read-out: Stability
How it was run: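 Test compound incubated with rat liver microsomes at 37 ℃ in buffer containing an NADPH regenerating system for the stated time. Remaining parent compound was quantified by HPLC.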

[9] = Metabolic stability in Sprague-Dawley rat liver microsomes assessed as compound remaining at 120 mins in presence of NADPH regenerating system by HPLC method; type: ADME; details: read-out: Stability
How it was run: (§1)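 Rat liver microsomes incubated with compound at 37 ℃ for indicated times in buffer containing NADPH regenerating system; residual parent determined by HPLC.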

[10] = Metabolic stability in Sprague-Dawley rat liver microsomes assessed as compound remaining at 150 mins in presence of NADPH regenerating system by HPLC method; type: ADME; details: read-out: Stability; how it was run: as §1
[11] = Metabolic stability in Sprague-Dawley rat liver microsomes assessed as compound remaining at 180 mins in presence of NADPH regenerating system by HPLC method; type: ADME; details: read-out: Stability; how it was run: as §1
[12] = Half life in Sprague-Dawley rat liver microsomes in presence of NADPH regenerating system by HPLC method; type: ADME
How it was run: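 Compound incubated with rat liver microsomes at 37 °C in buffer containing an NADPH regenerating system, sampled over time up to 3 h. Remaining parent compound was measured by HPLC and half-life derived.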

A549 [13] = test: Disruption of microtubule network in human A549 cells assessed as multinucleation at 10 nM after 24 hrs by Hoechst 33342 staining-based laser scanning confocal microscopic analysis; type: cell-based
How it was run: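 A549 cells plated in confocal dishes and incubated with compound for 24 h. Cells were then fixed and stained, and microtubule and spindle organization was imaged by laser confocal microscopy. Experiments done five times; representative results shown.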

A549 [14] = test: Cytotoxicity against human A549 cells assessed as cell viability after 48 hrs by MTT assay; type: functional, cell-based; details: A549, 48 h
How it was run: (§2)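 Cancer cell lines treated with compound for 48 h, and viability read by MTT assay. IC50 given as mean ± SD from at least three independent experiments.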

[15] = Cytotoxicity against human Bel7402 cells assessed as cell viability after 48 hrs by MTT assay; type: functional, cell-based; details: Bel-7402, 48 h; how it was run: as §2
[16] = Cytotoxicity against human HCT8 cells assessed as cell viability after 48 hrs by MTT assay; type: functional, cell-based; details: HCT-8, 48 h; how it was run: as §2
HUVEC = test: Cytotoxicity against quiescent HUVEC assessed as growth inhibition after 48 hrs in presence of 0.5% fetal calf serum and absence of growth factor by MTT assay; type: cell-based; details: Homo sapiens
How it was run: (§3)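 Non-tumorigenic cells given 48 h compound exposure, and viability read by MTT. IC50 is mean ± SE from dose-response curves of at least three independent experiments. HUVECs were kept quiescent in endothelial cell medium with 0.5% fetal calf serum and no growth factor.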

[17] = Cytotoxicity against HLF assessed as growth inhibition after 48 hrs by MTT assay; details: Homo sapiens; how it was run: as §3
A2780 = test: Resistance index, ratio of IC50 for human A2780/TAX cells to IC50 for human A2780 cells; type: functional
[18] = Cytotoxicity against human HCT8/VCT cells assessed as growth inhibition after 48 hrs by MTT assay; type: functional, cell-based
How it was run: (§4)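 Drug-resistant lines were tested by a 48 h MTT viability assay. IC50 was derived from dose-response curves and reported as mean ± SE of at least three independent experiments.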

HCT-8 = test: Resistance index, ratio of IC50 for human HCT8/VCT cells to IC50 for human HCT8 cells; type: functional
[19] = Cytotoxicity against human A549/CDDP cells assessed as growth inhibition after 48 hrs by MTT assay; type: functional, cell-based; details: A549, 48 h; how it was run: as §4
A549 [20] = test: Resistance index, ratio of IC50 for human A549/CDDP cells to IC50 for human A549 cells; type: functional
A549 [21] = test: Cell cycle arrest in human A549 cells assessed as accumulation at sub-G1 phase at 3 to 10 nM after 24 to 72 hrs by propidium iodide staining-based flow cytometric analysis; type: functional
How it was run: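 A549 cells exposed to compound for 24, 48 or 72 h, then trypsinized and harvested. DNA stained with propidium iodide and analyzed by flow cytometry. Percentage of cells in each cell-cycle phase was quantified from the DNA histograms, with sub-G1 taken as the hypodiploid peak. Performed at least three times; representative experiments shown.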

A549 [22] = test: Induction of apoptosis in human A549 cells assessed as early apoptotic cells at 1 nM after 24 hrs by annexin V-FITC/propidium iodide staining-based flow cytometric method (reference value: 1.07%); type: functional
A549 [23] = test: Induction of apoptosis in human A549 cells assessed as early apoptotic cells at 3 nM after 24 hrs by annexin V-FITC/propidium iodide staining-based flow cytometric method (reference value: 1.07%); type: functional
A549 [24] = test: Induction of apoptosis in human A549 cells assessed as late apoptotic cells at 3 nM after 24 hrs by annexin V-FITC/propidium iodide staining-based flow cytometric method (reference value: 0.01%); type: functional
A549 [25] = test: Induction of apoptosis in human A549 cells assessed as viable cells at 10 nM after 24 hrs by annexin V-FITC/propidium iodide staining-based flow cytometric method (reference value: 98.9%); type: functional; details: A549, 24 h, read-out: Activity
How it was run: (§5)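 A549 cells exposed 24 h or 48 h at indicated concentrations, then trypsinized, harvested and stained with Annexin V-FITC and PI; flow cytometry quadrants scored as necrotic (upper left), late apoptotic (upper right), live (bottom left) and early apoptotic (bottom right). Five independent experiments, representative shown.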

A549 [26] = test: Induction of apoptosis in human A549 cells assessed as early apoptotic cells at 10 nM after 24 hrs by annexin V-FITC/propidium iodide staining-based flow cytometric method (reference value: 1.07%); type: functional
A549 [27] = test: Induction of apoptosis in human A549 cells assessed as viable cells at 1 nM after 48 hrs by annexin V-FITC/propidium iodide staining-based flow cytometric method (reference value: 98.1%); type: functional; details: A549, 48 h, read-out: Activity; how it was run: as §5

`COc1ccc2c(/C=C(\C)C(=O)c3cc(OC)c(OC)c(OC)c3)c[nH]c2c1` gave an Activity (A549 [1]) of 26.8%, an Activity (A549 [2]) of 8.41% and an Activity (A549 [3]) of 70.2%. For the same compound, the Activity (A549 [4]) was 8.38%, the Activity (A549 [5]) was 97.2% and the Activity (A549 [6]) was 53.9%. It also gave an Activity (A549 [7]) of 57.2%, a remaining at 1.5 h [8] of 73.7% and a remaining at 2 h [9] of 66.3%. For the same compound, the remaining at 2.5 h [10] was 54.1%, the remaining at 3 h [11] was 42.4% and the half-life [12] was 2.62 h. The Activity (A549 [13]) was “Active”, the IC50 (A549 [14]) was 3 nM and the IC50 [15] was 9 nM. The IC50 [16] was 6 nM, the IC50 (HUVEC) was 163 nM and the IC50 [17] was 5670 nM. The “Ratio IC50” value (A2780) was 12.4, the IC50 [18] was 5 nM and the “Ratio IC50” value (HCT-8) was 0.42. For the same compound, the IC50 [19] was 4 nM, the “Ratio IC50” value (A549 [20]) was 1.33 and the Activity (A549 [21]) was “Active”. For the same compound, the Activity (A549 [22]) was 12.8%, the Activity (A549 [23]) was 28.6% and the Activity (A549 [24]) was 3.56%. It also gave a viability at 0.01 µM (A549 [25]) of 60.4%, an Activity (A549 [26]) of 25.27% and a viability at 0.001 µM (A549 [27]) of 66.8%.
